Experimental findings from ChEMBL document CHEMBL4699593, “Identification of 2,4-Disubstituted Imidazopyridines as Hemozoin Formation Inhibitors with Fast-Killing Kinetics and In Vivo Efficacy in the Plasmodium falciparum NSG Mouse Model” (J Med Chem, 2020) are described below.

≈ marks a conversion by molar mass, not a printed value. Where only a bound is given, the exact number is not on record here.

The test system of the first data set is Plasmodium falciparum. The data set can be described thus: Antiplasmodial activity against multidrug-resistant asexual blood stage Plasmodium falciparum K1 strain assessed as reduction in parasite growth after 72 hrs by NBT reagent based LDH assay. It counts as functional, organism-based. To be noted: K1, 72 h. The gist of the method: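 Asexual blood-stage K1 (multidrug-resistant) parasites were read out by the parasite lactate dehydrogenase (pLDH) assay. […] Most individual values varied less than 2× (maximum 3×).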
A word on the IC50: it is the concentration that inhibits the measured activity by half. On to `OCCN1CCN(c2nccc3[nH]c(-c4ccc(F)c(F)c4)nc23)CC1`, for which the IC50 was 1400 nM.
Take `COC(=O)c1cccc(-c2nc3c(N4CCC(N5CCN(C)CC5)CC4)nccc3[nH]2)c1`: the IC50 came to 280 nM.
As for `CN1CCN(C2CCN(c3nccc4[nH]c(-c5cccc(C#N)c5)nc34)CC2)CC1`, the concentration for half-maximal inhibition (IC50) amounted to 580 nM.

Test system in another data set: not listed separately
In words: Aqueous solubility of compound in phosphate buffer saline at pH 6.5 incubated for 20 hrs under shaking condition by shake-flask method based HPLC-DAD analysis. It counts as physicochemical. To be noted: phosphate buffered saline. The gist of the method:
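Equilibrium aqueous solubility was measured at pH 6.5 using a miniaturized shake-flask method.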
For orientation: solubility (thermodynamic) means solubility found after equilibrating the solid with the medium. Consider `CN1CCN(CC2CCN(c3nccc4[nH]c(-c5cccc(C(=O)N(C)C)c5)nc34)CC2)CC1`, for which the thermodynamic solubility at 20 h amounted to 180 µM (≈ 83.1 µg/mL).
Still for that read-out and setting: as for `CN1CCN(CC2CCN(c3ncnc4[nH]c(-c5cc(F)cc(F)c5)nc34)CC2)CC1`, the figure is 55 µM (≈ 23.5 µg/mL).
The same measure, in the same setting: as for `O=C1CN(c2nccc3[nH]c(-c4ccc(F)c(F)c4)nc23)CCN1`, the figure is under 5 µM; as for `CN1CCN(CC2CCN(c3nccc4[nH]c(-c5cccc(C(=O)O)c5)nc34)CC2)CC1`, 195 µM (≈ 84.7 µg/mL).
On to `CN1CCN(CC2CCN(c3ccnc4[nH]c(-c5cc(F)cc(F)c5)nc34)CC2)CC1`, for which the thermodynamic solubility at 20 h is under 5 µM.
On the same count and under the same terms, the same measure for `Fc1ccc(-c2nc3c(C4CCNCC4)nccc3[nH]2)cc1F`: 200 µM (≈ 62.9 µg/mL).
In the case of `Fc1ccc(-c2nc3c(N4CCN(CC(F)(F)F)CC4)nccc3[nH]2)cc1F`, the thermodynamic solubility at 20 h amounted to 10 µM (≈ 3.97 µg/mL).
Regarding `CN1CCN(C2CCN(c3nccc4[nH]c(C5CCCC5)nc34)CC2)CC1`, the thermodynamic solubility at 20 h was determined as 170 µM (≈ 62.6 µg/mL).
On to `OCCN1CCN(c2nccc3[nH]c(-c4ccc(F)c(F)c4)nc23)CC1`, for which the solubility (thermodynamic) at 20 h stood at 95 µM (≈ 34.1 µg/mL).
Still for that read-out and setting: the same measure for `O=S1(=O)CCN(CC2CCN(c3nccc4[nH]c(-c5cc(F)cc(F)c5)nc34)CC2)CC1`: under 5 µM.
On the same count and under the same terms, the same measure for `CN1CCN(CC2CCN(c3nccc4[nH]c(C5CCCC5)nc34)CC2)CC1`: under 5 µM; for `CN1CCN(CC2CCN(c3nccc4[nH]c(-c5cccc(OCCN)c5)nc34)CC2)CC1`: 200 µM (≈ 89.9 µg/mL); for `CN1CCN(CC2CCN(c3nccc4c3nc(-c3cc(F)cc(F)c3)n4C)CC2)CC1`: 150 µM (≈ 66.1 µg/mL).

The next data set has as its system CHO. In words: Cytotoxicity against CHO cells assessed as reduction in cell viability by MTT assay. It counts as cell-based, Cricetulus griseus. To be noted: chinese hamster. Put shortly: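 Cytotoxicity was measured in Chinese hamster ovary (CHO) cells and reported as CC50. The selectivity index is CC50 divided by NF54 IC50.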
(Tetrazolium dyes change colour on reduction, which living cells bring about.)
A word on the CC50: it is the concentration that lowers cell viability or growth by half. As for `CN1CCN(CC2CCN(c3nccc4[nH]c(-c5cccc(C(=O)N(C)C)c5)nc34)CC2)CC1`, the 50% cytotoxic concentration (CC50) was over 50 µM.
On to `CN1CCN(CC2CCN(c3nccc4[nH]c(-c5cccc(C(=O)O)c5)nc34)CC2)CC1`, for which the 50% cytotoxic concentration (CC50) was over 50 µM.
Regarding `Fc1ccc(-c2nc3c(N4CCN(CC(F)(F)F)CC4)nccc3[nH]2)cc1F`, the CC50 came to 39 µM.
As for `O=S1(=O)CCN(CC2CCN(c3nccc4[nH]c(-c5cc(F)cc(F)c5)nc34)CC2)CC1`, the cytotoxic concentration (CC50) is over 50 µM.
On the same count and under the same terms, the same measure for `COC(=O)c1cccc(-c2nc3c(N4CCC(N5CCN(C)CC5)CC4)nccc3[nH]2)c1`: 34 µM; for `CN1CCN(C2CCN(c3nccc4[nH]c(-c5cccc(C#N)c5)nc34)CC2)CC1`: 16 µM.

The test system of a further data set is Plasmodium falciparum. The data set can be described thus: Antiplasmodial activity against multidrug-sensitive asexual blood stage Plasmodium falciparum NF54 strain assessed as reduction in parasite growth after 72 hrs by NBT reagent based LDH assay. It counts as functional, organism-based. Particulars: NF54, 72 h.
For `CN1CCN(CC2CCN(c3nccc4[nH]c(-c5cccc(C(=O)N(C)C)c5)nc34)CC2)CC1`, the IC50 was determined as 1000 nM.
In the case of `CN1CCN(c2nccc3[nH]c(-c4cccc(OC(F)(F)F)c4)nc23)CC1`, the IC50 was found to be 490 nM.
The same measure, in the same setting: as for `CN1CCN(CC2CCN(c3ncnc4[nH]c(-c5cc(F)cc(F)c5)nc34)CC2)CC1`, the figure is 1800 nM; as for `Fc1ccc(-c2nc3c(N4CCOCC4)nccc3[nH]2)cc1F`, 3100 nM.
On the same count and under the same terms, the same measure for `O=C1CN(c2nccc3[nH]c(-c4ccc(F)c(F)c4)nc23)CCN1`: over 10000 nM; for `CN1CCN(CC2CCN(c3nccc4[nH]c(-c5cccc(C(=O)O)c5)nc34)CC2)CC1`: over 10000 nM; for `Fc1ccc(-c2nc3c(N4CCN(c5ccccc5)CC4)nccc3[nH]2)cc1F`: over 1000 nM.
On the same count and under the same terms, the same measure for `CN1CCN(CC2CCN(c3ccnc4[nH]c(-c5cc(F)cc(F)c5)nc34)CC2)CC1`: 530 nM; for `Fc1ccc(-c2nc3c(C4CCNCC4)nccc3[nH]2)cc1F`: over 10000 nM; for `Fc1ccc(-c2nc3c(N4CCN(CC(F)(F)F)CC4)nccc3[nH]2)cc1F`: 2300 nM.
Turning to `CN1CCN(C2CCN(c3nccc4[nH]c(C5CCCC5)nc34)CC2)CC1`, the 50% inhibitory concentration (IC50) is over 10000 nM.
The same measure, in the same setting: as for `OCCN1CCN(c2nccc3[nH]c(-c4ccc(F)c(F)c4)nc23)CC1`, the figure is 570 nM.
In the case of `O=S1(=O)CCN(CC2CCN(c3nccc4[nH]c(-c5cc(F)cc(F)c5)nc34)CC2)CC1`, the IC50 worked out at 1400 nM.
Same read-out and setting: as for `CN1CCN(CC2CCN(c3nccc4[nH]c(C5CCCC5)nc34)CC2)CC1`, the figure is 9300 nM; as for `CN1CCN(CC2CCN(c3nccc4[nH]c(-c5cccc(OCCN)c5)nc34)CC2)CC1`, 2200 nM; as for `CN1CCN(CC2CCN(c3nccc4c3nc(-c3cc(F)cc(F)c3)n4C)CC2)CC1`, over 3000 nM.
Same read-out and setting: the same measure for `COC(=O)c1cccc(-c2nc3c(N4CCC(N5CCN(C)CC5)CC4)nccc3[nH]2)c1`: 79 nM; for `CN1CCN(C2CCN(c3nccc4[nH]c(-c5cccc(C#N)c5)nc34)CC2)CC1`: 110 nM.
